In assay [1] the target is 5'-nucleotidase (Homo sapiens) (UniProt P21589). Briefly: Inhibition of human Ecto-5'-NT expressed in african green monkey COS7 cells using AMP as substrate at 0.1 mM preincubated for 10 mins measured after 10 mins. Format: cell-based. The note with it: COS-7. The method in brief: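 Human ecto-5'-NT from membrane extracts of transfected COS-7 cells (6.94 µg/mL). Preincubated with compound 10 min at 37 °C in 10 mM Hepes, 2 mM MgCl₂, 1 mM CaCl₂, pH 7.4. Started with 500 µM AMP, 10 min at 37 °C, stopped at 99 °C for 20 min. Adenosine quantified by capillary electrophoresis, UV at 260 nm, with <10% substrate conversion.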
Chain of 5'-nucleotidase (Homo sapiens) (P21589 whole entry): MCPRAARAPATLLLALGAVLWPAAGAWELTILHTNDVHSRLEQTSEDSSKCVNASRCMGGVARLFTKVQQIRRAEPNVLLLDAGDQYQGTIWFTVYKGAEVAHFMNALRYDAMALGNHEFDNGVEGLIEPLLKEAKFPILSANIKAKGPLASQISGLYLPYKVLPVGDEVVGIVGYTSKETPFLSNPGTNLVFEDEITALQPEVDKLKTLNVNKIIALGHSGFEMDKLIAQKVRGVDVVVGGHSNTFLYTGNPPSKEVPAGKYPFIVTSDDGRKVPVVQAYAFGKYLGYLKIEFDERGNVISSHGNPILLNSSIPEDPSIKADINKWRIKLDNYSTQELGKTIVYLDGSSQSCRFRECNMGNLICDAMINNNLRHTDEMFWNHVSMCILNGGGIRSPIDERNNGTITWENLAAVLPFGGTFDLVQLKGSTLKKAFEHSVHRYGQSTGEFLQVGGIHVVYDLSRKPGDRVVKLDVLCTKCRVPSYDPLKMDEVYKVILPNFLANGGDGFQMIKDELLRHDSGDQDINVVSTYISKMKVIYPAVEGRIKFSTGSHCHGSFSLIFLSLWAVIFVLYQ

Assay [2] addresses T1, Alkaline phosphatase, tissue-nonspecific isozyme (Bos taurus, UniProt P09487).
T1 sequence (P09487 whole entry): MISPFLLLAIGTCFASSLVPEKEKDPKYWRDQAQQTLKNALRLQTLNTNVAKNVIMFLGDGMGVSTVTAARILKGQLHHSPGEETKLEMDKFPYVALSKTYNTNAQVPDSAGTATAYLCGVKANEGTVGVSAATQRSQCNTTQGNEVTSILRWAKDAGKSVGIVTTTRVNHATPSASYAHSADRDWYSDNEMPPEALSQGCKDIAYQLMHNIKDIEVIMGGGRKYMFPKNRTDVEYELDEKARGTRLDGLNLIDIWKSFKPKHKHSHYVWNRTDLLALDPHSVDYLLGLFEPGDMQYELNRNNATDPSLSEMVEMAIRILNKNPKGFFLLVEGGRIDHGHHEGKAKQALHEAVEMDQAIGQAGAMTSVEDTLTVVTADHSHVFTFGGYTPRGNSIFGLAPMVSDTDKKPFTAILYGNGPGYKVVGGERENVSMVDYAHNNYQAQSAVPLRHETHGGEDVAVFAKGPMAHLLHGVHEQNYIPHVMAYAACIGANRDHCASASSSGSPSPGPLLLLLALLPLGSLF
In words: Inhibition of bovine kidney […] alkaline phosphatase using p-NPP as substrate treated 10 mins before substrate addition measured after 30 mins by spectrophotometric assay. The essentials:
(§1)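 Calf intestinal ALP (0.025 U/mL) or TNALP (0.5 U/mL) in 50 mM Tris-HCl, 5 mM MgCl₂, 0.1 mM ZnCl₂, pH 9.5 with compound (1% DMSO final), 10 min. Started with 0.5 mM p-NPP, 30 min at 37 °C, p-nitrophenolate read at 405 nm. Screened at 0.1 mM. Actives (>50%) got 8–10 dilutions, 1 mM to 10 nM, three times in triplicate. IC50 by nonlinear fit, Ki by Cheng–Prusoff.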

Assay [3] is described as follows: Inhibition of porcine kidney […] alkaline phosphatase using p-NPP as substrate treated 10 mins before substrate addition measured after 30 mins by spectrophotometric assay. Set-up: species or system Sus scrofa. The method in brief: as §1
Assay [4] addresses Intestinal-type alkaline phosphatase (Bos taurus, UniProt P19111). In words: Inhibition of bovine intestinal alkaline phosphatase using p-NPP as substrate treated 10 mins before substrate addition measured after 30 mins by spectrophotometric assay. The method in brief:
as §1

For assay [5], the target named is Intestinal-type alkaline phosphatase (Bos taurus) (UniProt P19111). In words: Competitive inhibition of bovine intestinal alkaline phosphatase using p-NPP as substrate by Double-reciprocal plot analysis. The essentials:
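Calf intestinal ALP kinetics: initial velocities measured with 4-NPP at 0.01-1 mM and inhibitor at 0, 100 and 300 nM. Double-reciprocal plots (1/[S] vs 1/v) were used to assign the inhibition mode. Buffer is 50 mM Tris-HCl, 5 mM MgCl₂, 0.1 mM ZnCl₂, pH 9.5, read at 405 nm.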

Molecules are shown by their SMILES. Active and inactive are the calls of the source. The calls are words filed in the database; no cut-off is given here.

Chain of Intestinal-type alkaline phosphatase (P19111 whole entry): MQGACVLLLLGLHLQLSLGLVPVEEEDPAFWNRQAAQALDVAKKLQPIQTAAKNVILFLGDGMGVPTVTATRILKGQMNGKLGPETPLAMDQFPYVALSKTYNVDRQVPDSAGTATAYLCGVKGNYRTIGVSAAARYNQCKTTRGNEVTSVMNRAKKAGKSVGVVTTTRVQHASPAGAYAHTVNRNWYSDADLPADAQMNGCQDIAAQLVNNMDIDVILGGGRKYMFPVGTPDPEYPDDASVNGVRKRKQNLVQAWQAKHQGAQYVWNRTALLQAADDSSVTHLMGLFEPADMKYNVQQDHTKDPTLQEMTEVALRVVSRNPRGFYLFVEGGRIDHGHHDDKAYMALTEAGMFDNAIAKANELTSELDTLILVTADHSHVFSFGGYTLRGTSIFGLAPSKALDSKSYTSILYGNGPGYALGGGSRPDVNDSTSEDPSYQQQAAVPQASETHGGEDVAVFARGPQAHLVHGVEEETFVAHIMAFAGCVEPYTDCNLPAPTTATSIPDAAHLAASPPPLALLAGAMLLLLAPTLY
Chain of Intestinal-type alkaline phosphatase (Bos taurus) (P19111 20-506 limits assumed): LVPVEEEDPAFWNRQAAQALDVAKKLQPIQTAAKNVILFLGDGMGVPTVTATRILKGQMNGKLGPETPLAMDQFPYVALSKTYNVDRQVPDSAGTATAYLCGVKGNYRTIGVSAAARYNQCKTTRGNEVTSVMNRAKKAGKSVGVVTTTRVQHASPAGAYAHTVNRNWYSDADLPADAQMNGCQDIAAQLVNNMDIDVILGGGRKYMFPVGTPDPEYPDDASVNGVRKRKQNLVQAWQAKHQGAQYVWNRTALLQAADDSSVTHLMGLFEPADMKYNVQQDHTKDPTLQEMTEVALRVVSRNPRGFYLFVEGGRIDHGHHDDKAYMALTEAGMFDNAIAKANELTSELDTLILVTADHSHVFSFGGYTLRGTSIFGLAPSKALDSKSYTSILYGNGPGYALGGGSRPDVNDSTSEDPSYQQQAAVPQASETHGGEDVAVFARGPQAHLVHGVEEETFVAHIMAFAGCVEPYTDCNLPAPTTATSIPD

With `CCOC1Oc2ccc(F)cc2C(=O)/C1=C/Nc1ccc(S(=O)(=O)Nc2nnc(C)s2)cc1` (centres undefined), the inhibition in assay [1] is 0%. Also, the values for the Ki in assay [2], in assay [3] and in assay [4] were 21 µM, 31.8 µM and 0.01 µM, respectively.
The like results for `CCOC1Oc2c(Br)cc(Br)cc2C(=O)/C1=C\Nc1ccccc1S(N)(=O)=O` (centres undefined) were, in that order, 63%, 29 µM, 11.7 µM and 0.2 µM.
For `O=c1c(C2Nc3ccccc3S(=O)(=O)N2)coc2ccc(Br)cc12` (centres undefined), the inhibition in assay [1] was 0%. Also, the inhibition entry in assay [5] is “Active”. Further, the Ki turned out to be 0.13 µM in assay [2] and 0.021 µM in assay [4].
As for `O=c1c(C2Nc3ccccc3S(=O)(=O)N2)coc2ccc(F)cc12` (centres undefined), the inhibition in assay [1] worked out at 0%. The Ki is 43 µM in assay [2], 2.8 µM in assay [3] and 0.78 µM in assay [4].
`CCOC1Oc2c(Br)cc(Br)cc2C(=O)/C1=C\Nc1cccc(S(N)(=O)=O)c1` (centres undefined) had an inhibition in assay [1] of 54%. The Ki in assay [2] was determined as 26 µM; in assay [3], 67.9 µM; in assay [4] it was 0.8 µM.
In the case of `CCOC1Oc2ccc(Br)cc2C(=O)/C1=C\Nc1cccc(S(N)(=O)=O)c1` (centres undefined), the inhibition in assay [1] came to 0%. Moreover, the values for the Ki in assay [2], in assay [3] and in assay [4] were 44 µM, 51.3 µM and 8.7 µM, respectively.
Compound `CCOC1Oc2ccccc2C(=O)/C1=C\Nc1cccc(S(N)(=O)=O)c1` (centres undefined) gave an inhibition in assay [1] of 0%. In addition, the results for the Ki in assay [2], in assay [3] and in assay [4] were 41 µM, 41.7 µM and 33.5 µM, respectively.
On to `CCOC1Oc2c(Br)cc(Br)cc2C(=O)/C1=C\Nc1ccc(S(N)(=O)=O)cc1` (centres undefined), for which the inhibition in assay [1] turned out to be 43%. The results for the Ki in assay [2], in assay [3] and in assay [4] were 63 µM, 55.3 µM and 5.1 µM, respectively.
The like results for `CCOC1Oc2ccc(F)cc2C(=O)/C1=C\Nc1ccc(S(N)(=O)=O)cc1` (centres undefined) were, in that order, 16%, 220 µM, 66.8 µM and 1.43 µM.
In assay [1], `CCOC1Oc2ccc(CC)cc2C(=O)/C1=C\Nc1cccc(S(N)(=O)=O)c1` (centres undefined) showed an inhibition of 30%. For the same compound, the Ki worked out at 16.8 µM in assay [2], 20.1 µM in assay [3] and 2.1 µM in assay [4].
For `CCOC1Oc2ccc(CC)cc2C(=O)/C1=C\Nc1ccc(S(N)(=O)=O)cc1` (centres undefined), in assay [1], the inhibition came out at 13%. In addition, the results for the Ki in assay [2], in assay [3] and in assay [4] were 60 µM, 68.8 µM and 2.6 µM, respectively.
With `O=c1c(C2Nc3ccccc3S(=O)(=O)N2)coc2ccccc12` (centres undefined), the inhibition in assay [1] stood at 0%. Further, the Ki in assay [2] was found to be 27 µM; in assay [3], 21.3 µM; in assay [4] it was 0.049 µM.
In turn, `CCOC1Oc2ccccc2C(=O)/C1=C/Nc1ccc(S(=O)(=O)Nc2cc(OC)nc(OC)n2)cc1` (centres undefined) gave an inhibition in assay [1] of 0%. Moreover, the values for the Ki in assay [2], in assay [3] and in assay [4] were 23 µM, 35.4 µM and 7.8 µM, respectively.
The matching figures for `CCOC1Oc2ccccc2C(=O)/C1=C/Nc1ccc(S(=O)(=O)Nc2ccccn2)cc1` (centres undefined): 0%, 22 µM, 21.2 µM and 0.41 µM.
In assay [1], `CCOC1Oc2ccc(Br)cc2C(=O)/C1=C\Nc1ccc(S(N)(=O)=O)cc1` (centres undefined) had an inhibition of 52%. Further, the Ki in assay [2] amounted to 48 µM; in assay [3], 44.6 µM; in assay [4] it was 0.41 µM.
In turn, `CCOC1Oc2ccccc2C(=O)/C1=C/Nc1ccc(S(=O)(=O)Nc2ccc(OC)nn2)cc1` (centres undefined) registered an inhibition in assay [1] of 0%. The Ki in assay [2] was 38 µM; in assay [3], 52.5 µM; in assay [4], 7.8 µM.
In the case of `CCOC1Oc2ccccc2C(=O)/C1=C\Nc1ccc(S(N)(=O)=O)cc1` (centres undefined), in assay [1], the inhibition came to 5.7%. Further, the Ki stood at 6.8 µM in assay [2], 10.9 µM in assay [3] and 90.6 µM in assay [4].
With `CCOC1Oc2ccc(F)cc2C(=O)/C1=C\Nc1cccc(S(N)(=O)=O)c1` (centres undefined), the inhibition in assay [1] is 0%. The Ki in assay [2] came out at 18 µM; in assay [3] it was 19.9 µM; in assay [4], 17.1 µM.
`CCOC1Oc2ccc(Br)cc2C(=O)/C1=C/Nc1ccc(S(=O)(=O)Nc2ccccn2)cc1` (centres undefined): the inhibition in assay [1] stood at 0%. In addition, the Ki in assay [2] was determined as 74 µM; in assay [3], 73.6 µM; in assay [4], 9.3 µM.
Regarding `CCOC1Oc2ccccc2C(=O)/C1=C/Nc1ccc(S(=O)(=O)Nc2nnc(C)s2)cc1` (centres undefined), in assay [1], the inhibition amounted to 26%. Moreover, the Ki turned out to be 0.25 µM in assay [2], 0.079 µM in assay [3] and 0.085 µM in assay [4].
In assay [1], `CCOC1Oc2ccc(CC)cc2C(=O)/C1=C\Nc1ccccc1S(N)(=O)=O` (centres undefined) showed an inhibition of 4%. The values for the Ki in assay [2], in assay [3] and in assay [4] were 29 µM, 18 µM and 0.4 µM, respectively.

One may read the inhibition as how much of the control response was suppressed. For orientation: Ki means a dissociation constant, usually derived from enzyme kinetics or from competition with a known ligand.

For the origin of these results see ChEMBL document CHEMBL2407035, “Identification of novel chromone based sulfonamides as highly potent and selective inhibitors of alkaline phosphatases” (Eur J Med Chem, 2013).
